One may read the IC50 as the concentration at which inhibition is half-maximal. Broadly, the AUC(0-t) is exposure summed from dosing to a finite time, without extrapolation to infinity. Lower therefore signals low exposure. The Tmax is the time at which the peak concentration occurs.

One data set concerns the target Fgr (Homo sapiens, UniProt P09769). The data set is described as follows: Kinase inhibition assay. Type of data set: biochemical. The gist of the method: (§1)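 Kinase activity was measured by commercial services. IC50 is the mean of 3 independent experiments.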
The subject of data set [1] is human retinal microvascular EC. The data set is described as follows: Endothelial cell proliferation assay. Type of data set: cell-based. Particulars: 48 hr; 10% FBS, 50 ng/mL rhVEGF; mean ± SEM, N= 3. In short, it runs like this: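 Human retinal microvascular EC were grown 48 hr with test compound (2 nM–5 µM) or DMSO vehicle in medium containing 10% FBS, 50 µg/mL heparin and 50 ng/mL rhVEGF. Cell number was read by XTT assay.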

The target in a further data set is PDGFRβ (Homo sapiens, UniProt P09619). The data set is described as follows: Kinase inhibition assay. Type of data set: biochemical. In short, it runs like this:
as §1

The nature of data set [2]: Oral and intravenous administration, systemic exposure. The note with it: data not shown; for Oral bioavailability: oral administration. In kind it is in vivo.
The target in a further data set is Src (Homo sapiens, UniProt P12931). The data set is described as follows: Kinase inhibition assay. Type of data set: biochemical.
Sequence of Src (P12931 whole entry, species assumed): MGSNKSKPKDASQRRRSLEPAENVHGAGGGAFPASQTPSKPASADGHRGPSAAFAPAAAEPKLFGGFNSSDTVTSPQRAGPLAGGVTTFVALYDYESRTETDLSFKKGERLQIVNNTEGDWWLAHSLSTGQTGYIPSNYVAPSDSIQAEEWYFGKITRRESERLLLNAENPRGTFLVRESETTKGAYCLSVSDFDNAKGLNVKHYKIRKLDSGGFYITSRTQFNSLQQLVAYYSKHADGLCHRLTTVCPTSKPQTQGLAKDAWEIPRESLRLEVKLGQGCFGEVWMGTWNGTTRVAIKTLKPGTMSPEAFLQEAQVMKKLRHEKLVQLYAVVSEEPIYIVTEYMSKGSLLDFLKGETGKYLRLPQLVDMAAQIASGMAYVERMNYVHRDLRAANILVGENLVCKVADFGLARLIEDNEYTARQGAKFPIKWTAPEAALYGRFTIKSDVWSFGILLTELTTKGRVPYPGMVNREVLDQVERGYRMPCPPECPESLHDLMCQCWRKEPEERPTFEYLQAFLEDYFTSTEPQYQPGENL
Another data set deals with VEGFR1 (Homo sapiens, UniProt P17948). The data set is described as follows: Kinase inhibition assay. In kind it is biochemical. In short, it runs like this:
as §1

Data set [3] in a line: Body weight and tolerability in the mouse CNV study. In kind it is in vivo. Particulars: 14 days.
A further data set concerns the target VEGFR2 (Homo sapiens, UniProt P35968). The data set is described as follows: Kinase inhibition assay. In kind it is biochemical. The gist of the method: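 Kinase inhibition was run by commercial services, with the test compound supplied as a DMSO stock. IC50 is the mean from 3 independent experiments.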
Data set [4] in a line: Pharmacokinetics after topical dosing in mice. In kind it is in vivo, C57BL/6 mice. Particulars: for Plasma concentration (below level of detection): mouse, topical 1% TG100801, all time points, analyte = labelled compound.
The target in a further data set is Lck (Homo sapiens, UniProt P06239). The data set is described as follows: Kinase inhibition assay. Type of data set: biochemical.
In another data set the target is Fyn (Homo sapiens, UniProt P06241). The data set is described as follows: Kinase inhibition assay. In kind it is biochemical. In short, it runs like this: as §1
Sequence of Fyn (P06241 whole entry, species assumed): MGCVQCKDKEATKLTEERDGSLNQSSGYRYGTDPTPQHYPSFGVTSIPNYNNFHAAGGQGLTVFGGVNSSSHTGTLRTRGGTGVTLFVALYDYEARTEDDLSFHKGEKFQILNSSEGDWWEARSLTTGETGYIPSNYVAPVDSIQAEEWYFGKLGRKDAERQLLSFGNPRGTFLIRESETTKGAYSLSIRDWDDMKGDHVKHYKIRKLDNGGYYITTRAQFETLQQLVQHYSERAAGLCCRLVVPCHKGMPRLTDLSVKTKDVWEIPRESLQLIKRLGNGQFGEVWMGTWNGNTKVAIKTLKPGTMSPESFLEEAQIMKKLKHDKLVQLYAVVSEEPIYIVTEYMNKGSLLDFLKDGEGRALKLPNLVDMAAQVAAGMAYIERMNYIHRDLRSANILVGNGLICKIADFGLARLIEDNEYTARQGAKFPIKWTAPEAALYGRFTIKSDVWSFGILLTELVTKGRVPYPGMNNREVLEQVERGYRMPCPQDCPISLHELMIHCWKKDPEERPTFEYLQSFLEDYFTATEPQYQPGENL
In a further data set the target is Hck (Homo sapiens, UniProt P08631). The data set is described as follows: Kinase inhibition assay. Type of data set: biochemical. The gist of the method: as §1
The next data set has as its target Lyn (Homo sapiens, UniProt P07948). The data set is described as follows: Kinase inhibition assay. Type of data set: biochemical. In short, it runs like this: as §1
The test system of data set [5] is laser-induced choroidal neovascularization (CNV). The data set is described as follows: Mouse model of laser-induced CNV. In kind it is in vivo, C57BL/6 mice. Particulars: 14 days.
A further data set has as its target FGFR2 (Homo sapiens, UniProt P21802). The data set is described as follows: Kinase inhibition assay. Type of data set: biochemical. In short, it runs like this: as §1
The target of the next data set is Yes (Homo sapiens, UniProt P07947). The data set is described as follows: Kinase inhibition assay. Type of data set: biochemical. The gist of the method: as §1
Another data set addresses FGFR1 (Homo sapiens, UniProt P11362). The data set is described as follows: Kinase inhibition assay. In kind it is biochemical. In short, it runs like this: as §1
Data set [6] in a line: Ocular tissue levels after i.p. dosing in mice. Type of data set: in vivo, C57BL/6 mice. Particulars: C57BL/6, mouse, ip, 5 mg/kg. In short, it runs like this: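 C57BL/6 mice (15–20 g) got 5 mg/kg test compound i.p. twice daily for 4 days, then a single dose on Day 5. Eyes were taken 5 hr later, dissected into retina and sclera/choroid eye cups, and pooled (N=2–4). Tissue was homogenized in RIPA, extracted with acetonitrile containing internal standards and quantified by LC/MS/MS against standards made in naive tissue.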

The subject of data set [7] is VEGF-induced phosphorylation of extracellular signal-regulated kinase (ERK). The data set is described as follows: Western blot of VEGF-induced signaling in microvascular EC. In kind it is cell-based, human. The note with it: 1 µM for 1 hr, then rhVEGF 50 ng/ml 10 min. In short, it runs like this:
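Endothelial cells were held overnight in serum- and growth factor-free medium before test compound exposure. After 10 min rhVEGF, cells were lysed and blotted for phosphorylated Erk1/2, with total STAT3 as loading control. Comparison groups were no-VEGF and VEGF-only cultures.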
On the technique in general: In western blotting, separated proteins are transferred to a membrane and probed.

For data set [8], the system named is subfoveal choroidal neovascularization (CNV) due to AMD. The note with it: intraocular injections every 6 weeks; ref Gragoudas et al., 2004; cited from earlier work.
Data set [9] relates to retinal and choroidal neovascularization. The note with it: topical administration to the eye; ref Takahashi et al., 2003; cited from earlier work.
Data set [10] deals with retinal edema after retinal vein thrombosis. The data set is described as follows: Rat model of retinal vein occlusion, retinal thickness by OCT. Type of data set: in vivo, Long Evans rats. The note with it: topical 1% TG100801. In short, it runs like this: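 The same Rose Bengal/laser vein-occlusion protocol and 5-dose topical schedule were used, with 1% test prodrug or vehicle; naive eyes served as comparators. Under ketamine/xylazine, vertical OCT scans covered 5 mm from the optic disc edge. Thickness was calculated at 6 evenly spaced points, and retinal area was derived. Assessment was blinded, n=17–21.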

Data set [11] has the same test system. In kind it is in vivo, Long Evans rats. The gist of the method: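 Long Evans rats (250–275 g) got i.v. Rose Bengal (20 mg/kg), then laser thrombosis of one vein in the right eye. Both eyes received 10 µL test prodrug (0.3–1%) or vehicle, 5 doses over 3 days. Edema Index = (right AUC − left AUC)/left AUC. Scoring was blinded, n=9–11.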
Data set [12] in a line: Ocular safety assessment in rabbits. Type of data set: in vivo, Dutch Belted rabbits. Particulars: rabbit, 1% topical four times per day for 28 days. The gist of the method: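 Dutch Belted rabbits (1.7–2.2 kg) had baseline gross and slit lamp exams. Each eye then received 40 µL of 1% test prodrug or vehicle topically four times daily for 28 days. Gross exams were done daily and slit lamp exams weekly. On Day 29, final exams and ERGs were done, then eyes were taken for histopathology.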

Data set [13] is described as follows: Ocular distribution of 14C-TG100801. The note with it: rabbit, 30 min after single 40 µL topical 1% TG100801 containing 14C-TG100801, left eye; liquid scintillation counter. In kind it is in vivo, Dutch-Belted rabbit. The gist of the method:
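A single male Dutch-Belted rabbit (2.1 kg) received 25 µCi of 14C label in the dose. The label sits on a position kept after prodrug conversion, so counts cover prodrug plus active drug. About 30 mL blood was taken 30 min post-instillation. Blood and plasma were counted directly by liquid scintillation.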

For the next data set, the system named is kinase. The data set is described as follows: Anti-kinase activity of the prodrug. In kind it is biochemical. Particulars: data not shown.

Like-named read-outs stand apart in the source and are kept apart here.

Sequence of Lyn (P07948 whole entry, species assumed): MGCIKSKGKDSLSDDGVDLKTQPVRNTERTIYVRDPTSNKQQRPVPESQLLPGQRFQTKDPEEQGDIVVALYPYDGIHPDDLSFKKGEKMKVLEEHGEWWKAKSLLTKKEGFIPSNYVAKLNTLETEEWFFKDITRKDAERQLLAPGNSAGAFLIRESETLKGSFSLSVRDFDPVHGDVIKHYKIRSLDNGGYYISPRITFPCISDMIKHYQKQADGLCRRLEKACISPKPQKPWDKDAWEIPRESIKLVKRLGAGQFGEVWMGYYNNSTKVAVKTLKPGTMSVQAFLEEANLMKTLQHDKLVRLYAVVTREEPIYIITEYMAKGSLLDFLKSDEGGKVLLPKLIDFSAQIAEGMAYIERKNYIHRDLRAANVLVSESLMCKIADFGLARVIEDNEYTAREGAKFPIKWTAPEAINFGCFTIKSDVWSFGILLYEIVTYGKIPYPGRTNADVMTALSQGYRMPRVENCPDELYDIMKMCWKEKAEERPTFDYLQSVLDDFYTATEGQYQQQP
Sequence of FGFR2 (P21802 22-821, species assumed): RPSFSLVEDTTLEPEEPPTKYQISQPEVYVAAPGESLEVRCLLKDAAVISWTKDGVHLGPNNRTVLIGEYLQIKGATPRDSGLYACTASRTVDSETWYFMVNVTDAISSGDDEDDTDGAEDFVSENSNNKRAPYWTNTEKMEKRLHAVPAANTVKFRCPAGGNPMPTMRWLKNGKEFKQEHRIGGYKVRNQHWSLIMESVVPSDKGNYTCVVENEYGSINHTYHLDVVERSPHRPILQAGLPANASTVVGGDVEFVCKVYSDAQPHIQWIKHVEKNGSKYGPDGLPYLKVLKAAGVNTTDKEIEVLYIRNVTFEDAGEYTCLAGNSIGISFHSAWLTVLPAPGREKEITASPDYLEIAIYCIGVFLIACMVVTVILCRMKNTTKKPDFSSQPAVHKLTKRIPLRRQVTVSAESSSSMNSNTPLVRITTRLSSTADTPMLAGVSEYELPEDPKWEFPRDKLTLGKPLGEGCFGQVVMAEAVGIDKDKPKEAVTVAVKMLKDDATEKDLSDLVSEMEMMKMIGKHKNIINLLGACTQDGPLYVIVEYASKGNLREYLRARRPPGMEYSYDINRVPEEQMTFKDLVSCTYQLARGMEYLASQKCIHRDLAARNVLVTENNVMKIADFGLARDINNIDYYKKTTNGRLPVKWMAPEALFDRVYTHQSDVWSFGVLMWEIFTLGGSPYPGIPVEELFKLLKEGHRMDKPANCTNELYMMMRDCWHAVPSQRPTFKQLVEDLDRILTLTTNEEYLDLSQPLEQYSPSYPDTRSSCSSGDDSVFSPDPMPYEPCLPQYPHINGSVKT
Sequence of PDGFRβ (P09619 33-1106, species assumed): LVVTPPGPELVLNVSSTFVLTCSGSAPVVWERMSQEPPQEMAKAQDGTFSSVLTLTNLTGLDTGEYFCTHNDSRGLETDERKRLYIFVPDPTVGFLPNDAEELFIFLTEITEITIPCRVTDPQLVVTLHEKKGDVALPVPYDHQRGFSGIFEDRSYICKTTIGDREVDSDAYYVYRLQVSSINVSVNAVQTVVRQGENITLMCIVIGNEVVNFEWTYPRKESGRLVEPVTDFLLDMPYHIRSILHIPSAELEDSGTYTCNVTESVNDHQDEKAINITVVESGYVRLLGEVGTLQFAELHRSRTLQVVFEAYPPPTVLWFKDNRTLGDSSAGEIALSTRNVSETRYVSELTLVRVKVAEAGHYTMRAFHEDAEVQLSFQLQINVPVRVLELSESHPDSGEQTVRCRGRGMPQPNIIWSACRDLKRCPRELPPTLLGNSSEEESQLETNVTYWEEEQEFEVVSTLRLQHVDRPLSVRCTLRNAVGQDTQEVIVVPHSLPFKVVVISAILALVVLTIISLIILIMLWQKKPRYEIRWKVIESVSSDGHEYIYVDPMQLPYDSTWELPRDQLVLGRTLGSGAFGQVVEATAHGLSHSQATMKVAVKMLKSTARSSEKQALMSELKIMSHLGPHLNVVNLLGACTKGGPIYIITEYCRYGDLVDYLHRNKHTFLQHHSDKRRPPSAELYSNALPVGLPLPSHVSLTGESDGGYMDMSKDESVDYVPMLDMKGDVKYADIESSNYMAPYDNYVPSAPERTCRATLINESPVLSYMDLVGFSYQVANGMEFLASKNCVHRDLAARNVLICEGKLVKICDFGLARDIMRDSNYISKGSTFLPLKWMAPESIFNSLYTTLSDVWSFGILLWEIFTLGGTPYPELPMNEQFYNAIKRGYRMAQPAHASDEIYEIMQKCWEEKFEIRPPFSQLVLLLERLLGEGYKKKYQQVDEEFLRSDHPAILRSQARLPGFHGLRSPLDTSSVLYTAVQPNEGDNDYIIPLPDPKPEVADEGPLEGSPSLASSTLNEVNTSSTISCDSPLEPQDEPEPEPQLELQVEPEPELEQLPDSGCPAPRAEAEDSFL
Sequence of VEGFR2 (P35968 20-1356, species assumed): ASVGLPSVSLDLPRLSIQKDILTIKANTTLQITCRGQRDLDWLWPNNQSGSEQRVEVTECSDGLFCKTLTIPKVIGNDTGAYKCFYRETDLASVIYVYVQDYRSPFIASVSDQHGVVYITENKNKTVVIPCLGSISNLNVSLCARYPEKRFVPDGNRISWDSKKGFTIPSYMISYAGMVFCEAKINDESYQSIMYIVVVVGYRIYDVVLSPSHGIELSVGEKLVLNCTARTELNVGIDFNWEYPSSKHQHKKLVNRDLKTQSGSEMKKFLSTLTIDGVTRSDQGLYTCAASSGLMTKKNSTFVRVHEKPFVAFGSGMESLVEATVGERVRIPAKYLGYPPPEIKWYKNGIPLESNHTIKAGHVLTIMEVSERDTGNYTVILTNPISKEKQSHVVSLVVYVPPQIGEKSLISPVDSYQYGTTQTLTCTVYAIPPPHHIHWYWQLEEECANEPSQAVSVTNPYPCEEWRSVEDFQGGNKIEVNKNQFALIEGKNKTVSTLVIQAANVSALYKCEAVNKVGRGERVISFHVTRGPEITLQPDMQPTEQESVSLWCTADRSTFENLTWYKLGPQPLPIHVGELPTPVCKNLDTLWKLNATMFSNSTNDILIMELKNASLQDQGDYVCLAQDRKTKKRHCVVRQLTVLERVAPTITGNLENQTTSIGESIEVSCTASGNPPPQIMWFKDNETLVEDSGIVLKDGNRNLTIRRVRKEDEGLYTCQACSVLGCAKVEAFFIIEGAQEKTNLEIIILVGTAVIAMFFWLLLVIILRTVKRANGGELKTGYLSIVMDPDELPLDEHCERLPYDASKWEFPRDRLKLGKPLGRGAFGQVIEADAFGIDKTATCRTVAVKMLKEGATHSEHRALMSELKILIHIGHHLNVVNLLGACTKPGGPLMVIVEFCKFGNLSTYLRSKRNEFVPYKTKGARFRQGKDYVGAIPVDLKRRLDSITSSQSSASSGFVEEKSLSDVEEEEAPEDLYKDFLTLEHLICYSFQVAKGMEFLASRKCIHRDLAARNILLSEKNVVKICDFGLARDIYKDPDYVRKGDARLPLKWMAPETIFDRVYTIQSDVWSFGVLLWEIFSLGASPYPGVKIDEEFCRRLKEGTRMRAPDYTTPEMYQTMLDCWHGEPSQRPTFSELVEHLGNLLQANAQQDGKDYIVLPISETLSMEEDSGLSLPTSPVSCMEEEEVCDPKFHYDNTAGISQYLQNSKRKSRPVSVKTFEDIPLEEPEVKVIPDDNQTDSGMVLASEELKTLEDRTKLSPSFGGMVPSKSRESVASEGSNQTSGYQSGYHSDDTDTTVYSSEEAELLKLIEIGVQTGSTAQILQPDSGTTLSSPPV

For `Cc1cc(-c2cc(O)ccc2Cl)cc2nnc(Nc3ccc(OCCN4CCCC4)cc3)nc12` [TG100572, 4-chloro-3-(5-methyl-3-{[4-(2-pyrrolidin-1-ylethoxy)phenyl]amino}-1,2,4-benzotriazin-7-yl)phenol], the half-maximal inhibitory concentration (IC50) at Fgr came out at 5 nM; on PDGFRβ it was 13 nM; at Src, 1 nM; against VEGFR1, 2 nM; against VEGFR2, 7 nM; on Lck, 0.1 nM. Besides, the 50% inhibitory concentration (IC50) on Fyn turned out to be 0.5 nM; against Hck it was 6 nM; against Lyn, 0.4 nM; on FGFR2, 16 nM; against Yes, 0.2 nM; on FGFR1, 2 nM. Also, the “ED50, inhibition of vascular endothelial cell proliferation” value in data set [1] was 610 ± 71 nM. Besides, the “Clearance after intravenous administration” value in data set [2] is listed as “rapidly cleared”. Moreover, the Oral bioavailability result in data set [2] is listed as “oral administration does not result in detectable levels in the circulation”. Besides, in data set [3] (TG100572 5 mg/kg i.p. daily, vehicle gained 1%, P= 0.006), the “Body weight loss over the study” value amounted to 11%. The AUC(0-t) in data set [4] (C57BL/6, mouse, posterior eyecup (sclera/choroid/retina), topical or ocular, 1 %) is 6.8 µM·h. In addition, the time of peak concentration (Tmax) in [4] (C57BL/6, mouse, sclera/choroid, topical or ocular, 1 %) is 1 h. In addition, the “Plasma concentration (below level of detection)” value in [4] was < 2 nM. For the same compound, the “Reduction of CNV area compared to vehicle” value in data set [5] (TG100572 5 mg/kg i.p. daily, P< 0.001) was 40%. Besides, the concentration at 5 h in [6] (choroid/sclera) is 9000 nM; in [6] (retina), 818 nM. Moreover, the “VEGF-induced phosphorylation of ERK” value in [7] is given as “blocked VEGF-induced phosphorylation of extracellular signal-regulated kinase (ERK)”.

As for pegaptanib, the “Severe vision loss over 1 year” value in data set [8] is given as “reduction in severe vision loss”.

For `NC(=O)Cc1cccc(C(=O)c2ccccc2)c1N` [nepafenac], the “Effect on retinal and choroidal neovascularization” value in data set [9] is “inhibits retinal and choroidal neovascularization”.

In the case of `Cc1cc(-c2cc(OC(=O)c3ccccc3)ccc2Cl)cc2nnc(Nc3ccc(OCCN4CCCC4)cc3)nc12` [TG100801, 4-chloro-3-(5-methyl-3-{[4-(2-pyrrolidin-1-ylethoxy)phenyl]amino}-1,2,4-benzotriazin-7-yl)phenyl benzoate], in data set [10] (thrombosed eyes, naive 203 ± 2, vehicle 327 ± 23), the “Average retinal area in the region encompassed by the OCT scans” value worked out at 257 ± 13 µm^2. Besides, the “Reduction of retinal thickness vs vehicle at points along 5 mm OCT scans” value in data set [10] (5 out of 6 points, P< 0.05) is listed as 15–26%. The “Reduction of average retinal area vs vehicle-treated group” value in [10] (P= 0.013) is recorded as 21%. Besides, in data set [2], the “Clearance after intravenous administration” value is on record as “rapidly cleared” and the Oral bioavailability result is “oral administration does not result in detectable levels in the circulation”. For the same compound, the “Ocular tolerability by slit lamp examination” value in data set [3] (mouse, topical 0.6% and 1% twice a day) is “well tolerated with no signs of irritation, inflammation, or other ocular toxicity”. The “Plasma concentration (below level of detection)” value in [4] is on record as < 2 nM. For the same compound, the “Reduction in edema (Edema Index, fluorescein leakage) vs vehicle” value in [11] (topical 0.3% TG100801, 5 applications over 3 days, P= 0.002) turned out to be 47%. Also, in data set [11] (topical 1% TG100801, 5 applications over 3 days, P = 0.039), the “Reduction in edema (Edema Index, fluorescein leakage) vs vehicle” value is 32%. For the same compound, in [12], the “Daily gross exams and weekly slit lamp exams” value is given as “did not detect ocular changes beyond baseline responses”; the “Electroretinograms (ERG) pre- and post-study” value is recorded as “no meaningful changes”; the “Ocular histopathology at study end” value is on record as “normal ocular histology”; the “Ocular tolerability, overall judgement” value is listed as “well-tolerated”. The “Body weight during the study” value in [12] (data not shown) is listed as “did not lose weight”. Also, in data set [13], the “Radioactivity in plasma samples” value was “absence of detectable radioactivity”. For the same compound, the “Reduction of CNV area relative to vehicle” value in [5] (topical 1% TG100801 twice a day, P= 0.036) is reported as 58%. Moreover, in the data set with kinase, the Anti-kinase activity entry is “does not display meaningful anti-kinase activity”.

Values taken from article PMC3032767 (Journal of cellular physiology, 2008).
